Laboratory results from ChEMBL document CHEMBL4145471, “New 1,5 and 2,5-disubstituted tetrazoles-dependent activity towards surface barrier of Candida albicans” (Eur J Med Chem, 2018).
The source made the active and inactive calls. The rule behind the calls is not given here.

Tests used:
[1] = tested on: Candida albicans; experiment: Antifungal activity against Candida albicans ATCC 90028 infected in Galleria mellonella larvae assessed as increase in health score at 16 ug/ml treated for 60 mins post infection measured after 18 hrs; type: functional, organism-based
[2] = tested on: Candida albicans; experiment: Antifungal activity against Candida albicans ATCC 90028 infected in Galleria mellonella larvae assessed as survival at 16 ug/ml treated for 30 to 60 mins post infection and measured after 48 hrs; type: functional, organism-based
In short: (§1)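 G. mellonella larvae (195±17 mg, ethanol-disinfected) were given 10 µL C. albicans suspension into the last right proleg. A single 10 µL dose at 16 µg/mL in RPMI (diluted from 1600 µg/mL stock) went into the last left proleg, either 30 min or 1 h after infection or 1 h or 30 min before it. Survival was checked every 24 h for 2 days. Untreated infected larvae and PBS-injected larvae served as controls; ≥3 independent experiments, mean±SEM.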

[3] = tested on: Candida albicans; experiment: Antifungal activity against Candida albicans ATCC 90028 infected in Galleria mellonella larvae assessed as increase in larvae health score at 16 ug/ml treated for 30 mins post infection and measured after 18 to 48 hrs; type: functional, organism-based
In short: (§2)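 Larvae (195±17 mg, ethanol-disinfected) were injected with 10 µL C. albicans into the last right proleg. Compound at 16 µg/mL in RPMI (10 µL) went into the last left proleg 30 min or 1 h after infection, or 1 h or 30 min before it. A health index was scored from mobility, cocoon formation, melanization and survival, with monitoring every 24 h for 2 days. Controls were infected and PBS-injected larvae.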

[4] = tested on: Candida albicans; experiment: Antifungal activity against Candida albicans ATCC 90028 infected in Galleria mellonella larvae assessed as increase in larvae health score at 16 ug/ml preincubated for 30 mins followed by fungal infection and measured after 18 to 48 hrs; type: functional, organism-based; in short: as §2
[5] = tested on: Candida albicans; experiment: Antifungal activity against Candida albicans ATCC 90028 infected in Galleria mellonella larvae assessed as survival at 16 ug/ml treated for 30 to 60 mins post infection; type: functional
In short: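 Larvae (195±17 mg, ethanol-disinfected) injected with 10 µL C. albicans suspension into last right proleg; single 10 µL dose (16 µg/mL in RPMI, diluted from 1600 µg/mL stock) into last left proleg 30 min or 1 h later. Controls: infected untreated and PBS-injected. Survival monitored every 24 h for 2 days; health index scored. At least three independent experiments.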

[6] = tested on: Candida albicans; experiment: Induction of necrosis in Candida albicans ATCC 90028 biofilms assessed as loss of cell membrane integrity at 0.03 ug/ml after 18 hrs by propidium iodide/acridine orange staining based confocal laser scanning microscopic analysis; type: functional, organism-based
In short: (§3)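 Caco-2-free model: the TR146 epithelial layer, 21 days post-seeding on filter inserts, was inoculated with 1.0–1.2×10^5/mL log-phase ATCC 90028 yeast. Biofilms were treated at 256, 16 or 0.0313 µg/mL for 18–48 h at 37°C in 5% CO2 and washed with PBS. Unfixed cells were stained with propidium iodide (5 µg/mL) and acridine orange, then imaged by confocal laser scanning microscopy.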

[7] = tested on: Candida albicans; experiment: Induction of late apoptosis in Candida albicans ATCC 90028 biofilms assessed as formation of condense chromatin at 16 ug/ml after 18 hrs by propidium iodide/acridine orange staining based confocal laser scanning microscopic analysis; type: functional, organism-based; in short: as §3
[8] = tested on: Candida albicans; experiment: Induction of necrosis in Candida albicans ATCC 90028 biofilms assessed as loss of cell membrane integrity at 16 ug/ml after 18 hrs by propidium iodide/acridine orange staining based confocal laser scanning microscopic analysis; type: functional, organism-based; in short: as §3
[9] = tested on: Candida albicans; experiment: Induction of early apoptosis in Candida albicans ATCC 90028 biofilms at 256 ug/ml after 18 hrs by propidium iodide/acridine orange staining based confocal laser scanning microscopic analysis; type: functional, organism-based; in short: as §3
[10] = tested on: Candida albicans; experiment: Antifungal activity against Candida albicans ATCC 90028 assessed as reduction in cell adherence to human Caco2 cells at 256 ug/ml preincubated for 2 hrs followed by compound washout and resuspended in RPMI medium measured after 18 hrs by colony counting assay relative to control; type: functional; design: scale not given: the % may be the effect or the level left
In short: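 Yeasts grown 18 h in YEPD at 30°C, then exposed at 10^4/mL to compound in RPMI for 2 h at 35°C with shaking. Washed twice in PBS, resuspended in RPMI and added to Caco-2 monolayers (18 h culture in EMEM/10% FCS) for 2 h at 37°C, 5% CO2. Non-adherent cells rinsed off, Caco-2 lysed with water, and adherent yeasts counted as colonies on Sabouraud agar after 18 h at 30°C. Expressed as % of cells added versus untreated; three experiments.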

[11] = tested on: Candida albicans; experiment: Antifungal activity against Candida albicans ATCC 90028 infected in Galleria mellonella larvae assessed as increase in larvae survival at 16 ug/ml preincubated for 30 to 60 mins followed by fungal infection and measured every 24 hrs for 2 days; type: functional, organism-based; in short: as §1
[12] = tested on: Candida albicans; experiment: Antifungal activity against Candida albicans ATCC 90028 infected in Galleria mellonella larvae assessed as increase in health score at 16 ug/ml treated for 60 mins post infection measured after 48 hrs; type: functional, organism-based; in short: as §2
[13] = tested on: Candida albicans; experiment: Ratio of MIC for Candida albicans ATCC 90028 in absence of ergosterol to MIC for Candida albicans ATCC 90028 in presence of ergosterol; type: functional
In short: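 MICs per modified M27-A3 in RPMI with or without ergosterol (final 400 µg/mL, dissolved in 10% DMSO/1% Tween 80 with heating). Inoculum 10³ CFU/mL; tetrazoles and itraconazole tested at 512–1 µg/mL, amphotericin B at 125–0.24 µg/mL. Plates were incubated at 35°C and read at 72 h; MIC was the lowest concentration with no visible growth. Run in triplicate on three days, geometric means.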

| Structure (SMILES) | Activity [1] | Activity [2] | Activity [3] | Activity [4] | Survival [5] | Activity [6] | Activity [7] | Activity [8] | Activity [9] | Activity [10] [%] | Activity [11] | Activity [12] | Ratio [13] |
| --- | --- | --- | --- | --- | --- | --- | --- | --- | --- | --- | --- | --- | --- |
| CCOC(=O)CCn1nnc(-c2ccccc2)n1 | Active | inactive | Active | Active | <=18 hr | Active | Active | Active | Active | 59.12 | Active | inactive | – |
| ClCCCn1nnnc1-c1ccccc1Cl | – | – | – | – | – | – | – | – | – | – | – | – | 2 |
